According to the array DNA melting data of Ke et al. (doi:10.1101/2024.01.08.574731):

Key:
[1] = folding enthalpy; higher = less favourable; fluorescence melt of hairpins on a sequencing array, two-state fit; details: sodium 0.088 M
Summary of the method: (§1)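 On a sequenced MiSeq flow cell, library hairpins with annealed Cy3 and quencher oligos were imaged for Cy3 fluorescence in 2.5 °C steps up to 60 °C, in 50 mM Na-HEPES pH 8.0, 25 mM NaCl. Normalisation used pre-quench Cy3 and control constructs. Bootstrapped two-state fits gave melting temperature and folding enthalpy, combined by inverse variance across four replicates and with fitted temperatures raised by 9.35 °C to match UV melts.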

[2] = melting temperature; fluorescence melt of hairpins on a sequencing array, two-state fit, raised by 9.35 °C to match UV melts; details: sodium 0.088 M
Summary of the method: as §1

GCTCACGGAAACACGAGC ((((..(....)..)))) gave a folding enthalpy [1] of -25.8 kcal/mol and a Tm [2] of 34 °C.

GCTCACGGAAACGTAAGC (((.(((....))).))) showed a folding enthalpy [1] of -27.3 kcal/mol and a Tm [2] of 41.8 °C.

With GCTCAGCGAAAGCACAGC (((..((....))..))) the folding enthalpy [1] was -14.9 kcal/mol and the Tm [2] was 39.7 °C.

GCTCAGCGAAAGCAGTGC ((.(.((....)).).)) showed a folding enthalpy [1] of -13.2 kcal/mol and a Tm [2] of 44.4 °C.

For GCTCAGCGAAAGCCGCGC ((.(.((....)).).)), the folding enthalpy [1] was -17.8 kcal/mol and the Tm [2] was 42 °C.

In the case of GCTCAGCGAAAGCCGGGC ((.(.((....)).).)), the folding enthalpy [1] was -17.1 kcal/mol and the Tm [2] was 45.4 °C.

With GCTCAGCGAAAGCTAGC (((.(((....)))))) the folding enthalpy [1] was -20 kcal/mol and the Tm [2] was 49.4 °C.

Work on GCTCAGCGAAAGCTCAGC (((.(((....))).))) yielded a folding enthalpy [1] of -15 kcal/mol and a Tm [2] of 44.7 °C.

In the case of GCTCAGCGAAAGCTCCGC ((..(((....)))..)), the folding enthalpy [1] was -8.07 kcal/mol and the Tm [2] was 22.4 °C.

GCTCAGCGAAAGCTGTGC ((.((((....)))).)) gave a folding enthalpy [1] of -21.5 kcal/mol and a Tm [2] of 64.2 °C.

Sequence GCTCATCGAAAGATTAGC (((.(((....))).))) has a folding enthalpy [1] of -34.5 kcal/mol and a Tm [2] of 42.8 °C.

In the case of GCTCCACCGAAAGGTAGC (((..(((....)))))), the folding enthalpy [1] was -17.2 kcal/mol and the Tm [2] was 33.9 °C.

GCTCCACGAAAGTGTAGC (((.(((....))).))) gave a folding enthalpy [1] of -28.9 kcal/mol and a Tm [2] of 49.2 °C.

With GCTCCAGGAAACCGGAGC (((((.(....).))))) the folding enthalpy [1] was -40.5 kcal/mol and the Tm [2] was 54.3 °C.

Sequence GCTCCAGGAAACTGAAGC (((.(((....))).))) has a folding enthalpy [1] of -32.5 kcal/mol and a Tm [2] of 38.6 °C.

GCTCCCCCGAAAGGGAGC (((..(((....)))))) showed a folding enthalpy [1] of -29.4 kcal/mol and a Tm [2] of 66.1 °C.

Work on GCTCCCGAAAGGGAGAGC ((((((....)))..))) yielded a folding enthalpy [1] of -11.8 kcal/mol and a Tm [2] of 65.8 °C.

GCTCCCGAAAGGGCAAGC ((((((....)))..))) showed a folding enthalpy [1] of -15.9 kcal/mol and a Tm [2] of 42.2 °C.

In the case of GCTCCCGAAAGGGTGAGC ((((((....)))..))), the folding enthalpy [1] was -16.7 kcal/mol and the Tm [2] was 48.8 °C.

GCTCCCGGAAACAGGAGC (((((.(....).))))) gave a folding enthalpy [1] of -34.3 kcal/mol and a Tm [2] of 49.5 °C.

With GCTCCCGGAAACGGGGGC ((.((((....)))).)) the folding enthalpy [1] was -26.7 kcal/mol and the Tm [2] was 68.5 °C.

GCTCCGCCGAAAGGCAGC (((..(((....)))))) gave a folding enthalpy [1] of -9.89 kcal/mol and a Tm [2] of 35.1 °C.

Work on GCTCCGCGAAAGCAGCGC ((.(.((....)).).)) yielded a folding enthalpy [1] of -17.1 kcal/mol and a Tm [2] of 43.7 °C.

GCTCCGCGAAAGCCCAGC (((..((....))..))) showed a folding enthalpy [1] of -5.26 kcal/mol and a Tm [2] of 23.2 °C.

Work on GCTCCGCGAAAGCCGGGC ((.(.((....)).).)) yielded a folding enthalpy [1] of -16.4 kcal/mol and a Tm [2] of 50 °C.

In the case of GCTCCGCGAAAGCGAAGC (((.(((....))).))), the folding enthalpy [1] was -29 kcal/mol and the Tm [2] was 56.4 °C.

With GCTCCGCGAAAGCGACGC ((..(((....)))..)) the folding enthalpy [1] was -18.4 kcal/mol and the Tm [2] was 42.6 °C.

Sequence GCTCCGCGAAAGCGCTGC ((..(((....)))..)) has a folding enthalpy [1] of -12.3 kcal/mol and a Tm [2] of 37.4 °C.

GCTCCGTCGAAAGACAGC (((..(((....)))))) showed a folding enthalpy [1] of -15 kcal/mol and a Tm [2] of 32.4 °C.

For GCTCCTGGAAACAAGAGC ((((.((....)).)))), the folding enthalpy [1] was -27.9 kcal/mol and the Tm [2] was 34.8 °C.

Sequence GCTCCTGGAAACAGAAGC (((.(((....))).))) has a folding enthalpy [1] of -28.5 kcal/mol and a Tm [2] of 39.9 °C.

With GCTCCTGGAAACGGGAGC (((((.(....).))))) the folding enthalpy [1] was -41.1 kcal/mol and the Tm [2] was 59.5 °C.

Work on GCTCGACGAAAGTCCAGC (((.(((....))).))) yielded a folding enthalpy [1] of -24.1 kcal/mol and a Tm [2] of 44.6 °C.

GCTCGCCGAAAGGCAAGC (((.(((....))).))) gave a folding enthalpy [1] of -29.1 kcal/mol and a Tm [2] of 54.7 °C.

GCTCGCGAAAGCGAAAGC ((((((....)))..))) showed a folding enthalpy [1] of -14.4 kcal/mol and a Tm [2] of 54.3 °C.

For GCTCGCGAAAGCGACAGC ((((((....)))..))), the folding enthalpy [1] was -10.7 kcal/mol and the Tm [2] was 47.5 °C.

Sequence GCTCGCGAAAGCGCAAGC ((((((....)))..))) has a folding enthalpy [1] of -12.4 kcal/mol and a Tm [2] of 48.5 °C.

Work on GCTCGCGAAAGCGCCAGC ((((((....)))..))) yielded a folding enthalpy [1] of -8.57 kcal/mol and a Tm [2] of 42.1 °C.

For GCTCGCGAAAGCGGGAGC ((((((....)))..))), the folding enthalpy [1] was -15.7 kcal/mol and the Tm [2] was 55.1 °C.

With GCTCGCGAAAGCGTGAGC ((((((....)))..))) the folding enthalpy [1] was -18 kcal/mol and the Tm [2] was 53.4 °C.

Sequence GCTCGCGGAAACACGAGC (((((.(....).))))) has a folding enthalpy [1] of -44.6 kcal/mol and a Tm [2] of 55.2 °C.

GCTCGGCGAAAGCCACGC ((..(((....)))..)) gave a folding enthalpy [1] of -11.5 kcal/mol and a Tm [2] of 43.3 °C.

Sequence GCTCGGCGAAAGCCCAGC (((.(((....))).))) has a folding enthalpy [1] of -42.5 kcal/mol and a Tm [2] of 44.2 °C.

GCTCGGCGAAAGCCGCGC ((.((((....)))).)) gave a folding enthalpy [1] of -18.5 kcal/mol and a Tm [2] of 65.1 °C.

GCTCGGCGAAAGCTAAGC (((..((....))..))) gave a folding enthalpy [1] of -15.8 kcal/mol and a Tm [2] of 44.4 °C.

With GCTCGGGGAAACCCGAAC (.(((((....))))).) the folding enthalpy [1] was -12.6 kcal/mol and the Tm [2] was 45.9 °C.

Sequence GCTCGGGGAAACCTGAGC ((((.((....)).)))) has a folding enthalpy [1] of -35.1 kcal/mol and a Tm [2] of 59.3 °C.

Sequence GCTCGTCCGAAAGGAAGC (((..(((....)))))) has a folding enthalpy [1] of -8.41 kcal/mol and a Tm [2] of 36.6 °C.

For GCTCGTCGAAAGACTAGC (((.(((....))).))), the folding enthalpy [1] was -39 kcal/mol and the Tm [2] was 49 °C.

Work on GCTCTACGAAAGTACAGC (((.(((....))).))) yielded a folding enthalpy [1] of -21.5 kcal/mol and a Tm [2] of 35.5 °C.

For GCTCTATCGAAAGATAGC (((..(((....)))))), the folding enthalpy [1] was -13.6 kcal/mol and the Tm [2] was 30.2 °C.

In the case of GCTCTCCGAAAGGAAAGC (((.(((....))).))), the folding enthalpy [1] was -28.4 kcal/mol and the Tm [2] was 46.5 °C.

With GCTCTCCGAAAGGATAGC (((.(((....))).))) the folding enthalpy [1] was -34.7 kcal/mol and the Tm [2] was 49.1 °C.

GCTCTCGAAAGAGACAGC ((((((....)))..))) showed a folding enthalpy [1] of -17.8 kcal/mol and a Tm [2] of 35.9 °C.

With GCTCTCGAAAGAGCCAGC ((((((....)))..))) the folding enthalpy [1] was -11.3 kcal/mol and the Tm [2] was 37.5 °C.

With GCTCTCGAAAGAGTAGC ((((((....))).))) the folding enthalpy [1] was -27.8 kcal/mol and the Tm [2] was 47.2 °C.

In the case of GCTCTGCGAAAGCAACGC ((..(((....)))..)), the folding enthalpy [1] was -9.7 kcal/mol and the Tm [2] was 31.8 °C.

Work on GCTCTGCGAAAGCACAGC (((.(((....))).))) yielded a folding enthalpy [1] of -25.6 kcal/mol and a Tm [2] of 38.6 °C.

GCTCTGCGAAAGCACGGC ((..(((....)))..)) gave a folding enthalpy [1] of -14.6 kcal/mol and a Tm [2] of 39.7 °C.

Sequence GCTCTGCGAAAGCAGTGC ((.((((....)))).)) has a folding enthalpy [1] of -16.7 kcal/mol and a Tm [2] of 62 °C.

Sequence GCTCTGCGAAAGCATCGC ((..(((....)))..)) has a folding enthalpy [1] of -16.3 kcal/mol and a Tm [2] of 35.4 °C.

In the case of GCTCTGCGAAAGCCCAGC (((..((....))..))), the folding enthalpy [1] was -9.22 kcal/mol and the Tm [2] was 30.5 °C.

For GCTCTGCGAAAGCCGCGC ((.(.((....)).).)), the folding enthalpy [1] was -15 kcal/mol and the Tm [2] was 39.4 °C.

GCTCTGCGAAAGCTGAGC ((((.((....)).)))) showed a folding enthalpy [1] of -41.2 kcal/mol and a Tm [2] of 68.3 °C.

Sequence GCTCTGGGAAACTGGAGC ((((..(....)..)))) has a folding enthalpy [1] of -34.1 kcal/mol and a Tm [2] of 45.9 °C.

GCTCTTACGAAAGTAAGC (((..(((....)))))) showed a folding enthalpy [1] of -9.83 kcal/mol and a Tm [2] of 34.7 °C.

GCTGACCCGAAAGGGAGC (((..(((....)))))) showed a folding enthalpy [1] of -14.7 kcal/mol and a Tm [2] of 41.8 °C.

Work on GCTGACCGAAAGGTGAGC (((.(((....))).))) yielded a folding enthalpy [1] of -38.4 kcal/mol and a Tm [2] of 55.4 °C.
